Key:
[1] = Percent block of sciatic nerve sartorius muscle twitch of frog 30 min after direct stimulation and exposure to 50 uM toxin for 60 min; type: functional, Muscle tissue
Summary of the method: (§1)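 Frog sartorius nerve-muscle in oxygenated physiological solution (100% O2, pH 6.9-7.1). Indirect: nerve stimulated with supramaximal 0.05-0.1 ms pulses via Ag-AgCl salt-bridge electrode. Direct: supramaximal 1.0-2.0 ms rectangular pulses at 0.05 Hz through bipolar platinum electrode around mid-muscle. Compounds at 50 µM, diluted in physiological solution just before use, applied 60 min. Twitch tension recorded; means ± SD from at least three muscles.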

[2] = Percent block of sciatic nerve sartorius muscle twitch of frog 60 min after direct stimulation and exposure to 50 uM toxin for 60 min; type: functional, Muscle tissue; summary of the method: as §1
[3] = Percent block of sciatic nerve sartorius muscle twitch of frog 60 min after indirect stimulation and exposure to 50 uM toxin for 60 min; type: functional, Muscle tissue; summary of the method: as §1
[4] = Percent block of sciatic nerve sartorius muscle twitch of frog 30 min after indirect stimulation and exposure to 50 uM toxin for 60 min; type: functional, Muscle tissue; summary of the method: as §1
[5] = Percent maximum potentiation of the sciatic nerve sartorius muscle twitch after direct stimulation and exposure to 50 uM toxin for 60 min; type: functional, frog, Muscle tissue; summary of the method: as §1
[6] = Percent maximum potentiation of the sciatic nerve sartorius muscle twitch after indirect stimulation and exposure to 50 uM toxin for 60 min; type: functional, frog, Muscle tissue; summary of the method: as §1

SMILES | Block [1] [%] | Block [2] [%] | Block [3] [%] | Block [4] [%] | Activity [5] [%] | Activity [6] [%]
CCCC[C@@H]1[C@@H](OC(C)=O)CCCC12CCCC[N+]2(C)C.[I-] (some centres undefined) | 34 | 47 | 91 | 85 | – | –
CCCCC1C(OC(=O)OC)CCCC12CCCCN2C(=O)OC (centres undefined) | 0 | 0 | 0 | 0 | – | –
CCCC[C@@H]1[C@H](O)CCCC12CCCCN2 (some centres undefined) | 19 | 30 | 61 | 55 | – | –
CCCCC1C(O)CCCC12CCCCN2 (centres undefined) | 52 | 52 | 100 | 96 | – | –
CCCC[C@@H]1[C@@H](O)CCCC12CCCC[N+]2(C)C.[I-] (some centres undefined) | 29 | 43 | 49 | 39 | – | –
CCCC[C@@H]1[C@H](O)CCCC12CCCCN2C (some centres undefined) | 5 | 5 | 65 | 62 | – | –
CCCCC1C(OC(C)=O)CCCC12CCCCN2C (centres undefined) | 22 | 25 | 94 | 88 | – | –
CCCCC1C(OC(=O)OC)CCCC12CCCCN2 (centres undefined) | 14 | 25 | 82 | 67 | – | –
CCCC[C@@H]1C(=O)CCCC12CCCCN2C (some centres undefined) | 26 | 33 | 56 | 49 | – | –
CCCCC1C(O)CCCC12CCCCN2C(C)=O (centres undefined) | 20 | 24 | 26 | 10 | 103 | 116
CCCCC1C(O)CCCC12CCCCN2C (centres undefined) | 24 | 30 | 92 | 78 | – | –
CCCC[C@@H]1C(=O)CCCC12CCCCN2 (some centres undefined) | 8 | 25 | 58 | 46 | – | –
CCCCC1C(OC(C)=O)CCCC12CCCCN2C(C)=O (centres undefined) | 0 | 0 | 0 | 0 | 118 | 125
CCCC[C@@H]1[C@H](O)CCCC12CCCC[N+]2(C)C.[I-] (some centres undefined) | 48 | 49 | 83 | 74 | – | –
CCCCC1C2CCCC13CCCCN3C(=O)O2 (centres undefined) | 22 | 31 | 66 | 35 | – | –
CCCC[C@@H]1C(=O)CCCC12CCCCN2C(C)=O (some centres undefined) | 0 | 6 | 20 | 7 | 102 | 117
CCCCCC1CCC[C@]2(CCC[C@H](O)C2CCCC)N1 (some centres undefined) | 47 | 45 | 100 | 100 | – | –

— ChEMBL document CHEMBL1122108, “(+/-)-2-Depentylperhydrohistrionicotoxin: a new probe for a regulatory site on the nicotinic acetylcholine receptor-channel” (1982)
